Experimental data taken from ChEMBL document CHEMBL4330063, “New naphthopyran analogues of LY290181 as potential tumor vascular-disrupting agents” (Eur J Med Chem, 2019).
Each block holds one compound with its values, some of them ahead of it. Calls of active or inactive are those of the source. No cut-off for these calls is given here.

What was measured:
[1] = Antiproliferative activity against human A2780cis cells after 72 hrs by SRB assay; assay type: functional, cell-based
How it was run: (§1)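 Ovarian A2780 and cisplatin-resistant A2780cis cells were exposed for 72 h and stained with SRB. IC50 comes from dose-response curves, as means±SD of three independent experiments. Final DMSO was below 1%, with matched vehicle controls.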

A2780 = assay: Antiproliferative activity against human A2780 cells after 72 hrs by SRB assay; assay type: functional, cell-based; conditions: A2780, 72 h; how it was run: as §1
HT-29 [2] = assay: Antiproliferative activity against human HT-29 cells after 72 hrs by MTT assay; assay type: functional, cell-based; conditions: HT-29, 72 h
How it was run: (§2)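 MTT read-out after 72 h of continuous exposure. Viability is expressed as percentage of viable cells relative to untreated controls. IC50 comes from dose-response curves. Values are means±SD of four independent experiments (two for some entries). DMSO was below 1%, with vehicle controls at equal DMSO. Precipitation was excluded spectrometrically and microscopically.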

518A2 [3] = assay: Antiproliferative activity against human 518A2 cells after 72 hrs by MTT assay; assay type: functional, cell-based; conditions: for IC50: 518A2, 72 h; how it was run: as §2
HCT-116 = assay: Antiproliferative activity against human HCT116 cells after 72 hrs by MTT assay; assay type: functional, cell-based; conditions: HCT-116, 72 h; how it was run: as §2
HT-29 [4] = assay: Cell cycle arrest in human HT-29 cells assessed as accumulation of cells at G2/M phase at 350 nM after 24 hrs by propidium iodide staining-based flow cytometric analysis (reference value: 11.4 +/- 1.4%); assay type: functional
Chorioallantoic membrane [5] = assay: Antiangiogenic activity in Leghorn chicken embryo chorioallantoic membrane assessed as induction of hemorrhages at 5 nmol after 24 hrs by light microscopic analysis; assay type: functional, tissue-based; conditions: Gallus gallus
How it was run: (§3)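 Fertilized chicken eggs, CAM assay. Compound was applied topically into a small silicon foil ring placed on the CAM. The membrane and its extraembryonal blood vessels were monitored over 24 h, with observations at 6 h and 24 h post application.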

HT-29 [6] = assay: Cell cycle arrest in human HT-29 cells assessed as accumulation of cells at S phase at 250 nM after 24 hrs by propidium iodide staining-based flow cytometric analysis (reference value: 12.3 +/- 0.4%); assay type: functional
PANC-1 = assay: Antiproliferative activity against human PANC1 cells after 72 hrs by MTT assay; assay type: functional, cell-based; conditions: PANC-1, 72 h; how it was run: as §2
HT-29 [7] = assay: Cell cycle arrest in human HT-29 cells assessed as accumulation of cells at G1 phase at 100 nM after 24 hrs by propidium iodide staining-based flow cytometric analysis (reference value: 75.1 +/- 1.1%); assay type: functional
HT-29 [8] = assay: Cell cycle arrest in human HT-29 cells assessed as accumulation of cells at sub G1 phase at 100 nM after 24 hrs by propidium iodide staining-based flow cytometric analysis (reference value: 1.2 +/- 0.3%); assay type: functional
Chorioallantoic membrane [9] = assay: Antiangiogenic activity in Leghorn chicken embryo chorioallantoic membrane assessed as disruption of smaller blood vessels at 5 nmol after 6 hrs by light microscopic analysis; assay type: functional, tissue-based; conditions: Gallus gallus; how it was run: as §3
HT-29 [10] = assay: Cell cycle arrest in human HT-29 cells assessed as accumulation of cells at G2/M phase at 100 nM after 24 hrs by propidium iodide staining-based flow cytometric analysis (reference value: 11.4 +/- 1.4%); assay type: functional
HT-29 [11] = assay: Cell cycle arrest in human HT-29 cells assessed as accumulation of cells at S phase at 100 nM after 24 hrs by propidium iodide staining-based flow cytometric analysis (reference value: 12.3 +/- 0.4%); assay type: functional
EA.hy 926 = assay: Antiproliferative activity against human EAhy926 cells after 72 hrs by MTT assay; assay type: functional, cell-based; conditions: EA.hy 926, 72 h; how it was run: as §2
518A2 [12] = assay: Induction of cell cycle arrest in human 518A2 cells; assay type: functional, cell-based
518A2 [13] = assay: Induction of apoptosis in human 518A2 cells assessed as accumulation at subG1 phase; assay type: functional, cell-based
Chorioallantoic membrane [14] = assay: Antiangiogenic activity in Leghorn chicken embryo chorioallantoic membrane assessed as effect on blood vessel length at 5 nmol after 6 hrs by light microscopic analysis; assay type: functional, tissue-based; conditions: Gallus gallus; how it was run: as §3
HT-29 [15] = assay: Cell cycle arrest in human HT-29 cells assessed as accumulation of cells at sub G1 phase at 250 nM after 24 hrs by propidium iodide staining-based flow cytometric analysis (reference value: 1.2 +/- 0.3%); assay type: functional
HT-29 [16] = assay: Cell cycle arrest in human HT-29 cells assessed as accumulation of cells at S phase at 350 nM after 24 hrs by propidium iodide staining-based flow cytometric analysis (reference value: 12.3 +/- 0.4%); assay type: functional
Chorioallantoic membrane [17] = assay: Antiangiogenic activity in Leghorn chicken embryo chorioallantoic membrane assessed as disruption of smaller blood vessels at 5 nmol after 24 hrs by light microscopic analysis; assay type: functional, tissue-based; conditions: Gallus gallus; how it was run: as §3
HT-29 [18] = assay: Cell cycle arrest in human HT-29 cells assessed as accumulation of cells at G1 phase at 250 nM after 24 hrs by propidium iodide staining-based flow cytometric analysis (reference value: 75.1 +/- 1.1%); assay type: functional
HT-29 [19] = assay: Cell cycle arrest in human HT-29 cells assessed as accumulation of cells at G2/M phase at 250 nM after 24 hrs by propidium iodide staining-based flow cytometric analysis (reference value: 11.4 +/- 1.4%); assay type: functional
[20] = Antiproliferative activity against human KB-V1/Vbl cells after 72 hrs by MTT assay; assay type: functional, cell-based; how it was run: as §2
HT-29 [21] = assay: Cell cycle arrest in human HT-29 cells assessed as accumulation of cells at G2/M phase after 24 hrs by propidium iodide staining-based flow cytometric analysis; assay type: functional
[22] = Antiproliferative activity against human MCF7/Topo cells after 72 hrs by MTT assay; assay type: functional, cell-based; how it was run: as §2
HT-29 [23] = assay: Cell cycle arrest in human HT-29 cells assessed as accumulation of cells at G1 phase at 350 nM after 24 hrs by propidium iodide staining-based flow cytometric analysis (reference value: 75.1 +/- 1.1%); assay type: functional
Chorioallantoic membrane [24] = assay: Antiangiogenic activity in Leghorn chicken embryo chorioallantoic membrane assessed as reduction in blood vessel area at 5 nmol after 6 hrs by light microscopic analysis relative to control; assay type: functional, tissue-based; conditions: Gallus gallus
How it was run: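 The CAM assay was run with topical application into a silicon foil ring atop the CAM of fertilized chicken eggs. Area covered by blood vessels was quantified by fractal analysis relative to control.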

Chorioallantoic membrane [25] = assay: Antiangiogenic activity in Leghorn chicken embryo chorioallantoic membrane assessed as induction of hemorrhages at 5 nmol after 6 hrs by light microscopic analysis; assay type: functional, tissue-based; conditions: Gallus gallus; how it was run: as §3
Chorioallantoic membrane [26] = assay: Antiangiogenic activity in Leghorn chicken embryo chorioallantoic membrane assessed as reduction in diameter of main blood vessel at 5 nmol after 24 hrs by light microscopic analysis; assay type: functional, tissue-based; conditions: Gallus gallus; how it was run: as §3
DLD-1 = assay: Antiproliferative activity against human DLD1 cells after 72 hrs by MTT assay; assay type: functional, cell-based; conditions: DLD-1, 72 h; how it was run: as §2
HT-29 [27] = assay: Cell cycle arrest in human HT-29 cells assessed as accumulation of cells at sub G1 phase at 350 nM after 24 hrs by propidium iodide staining-based flow cytometric analysis (reference value: 1.2 +/- 0.3%); assay type: functional

Structure (SMILES): N#CC1=C(N)Oc2c(cc(Cl)c3ccccc23)C1c1ccccc1Cl (stereo unspecified)
IC50 [1]: 973 nM | IC50 (A2780): 912 nM | IC50 (HT-29 [2]): 2030 nM | Activity (518A2 [3]): Dose-dependent effect | IC50 (518A2 [3]): 9910 nM

Structure (SMILES): CSc1ccc(C2C(C#N)=C(N)Oc3c2ccc2ccccc32)cc1 (stereo unspecified)
IC50 [1]: 430 nM | IC50 (A2780): 363 nM | IC50 (HT-29 [2]): 1100 nM | Activity (518A2 [3]): Dose-dependent effect | IC50 (518A2 [3]): 1980 nM

Structure (SMILES): N#CC1=C(N)Oc2c(ccc3ccccc23)C1c1cccc(S(F)(F)(F)(F)F)c1 (stereo unspecified)
IC50 [1]: 265 nM | IC50 (A2780): 188 nM | IC50 (HT-29 [2]): 570 nM | Activity (518A2 [3]): Dose-dependent effect | IC50 (518A2 [3]): 505 nM

More lines, main results first:

IC50 (A2780): 155 nM | IC50 (HT-29 [2]): 245 nM
Structure (SMILES): N#CC1=C(N)Oc2c(cc(Cl)c3ccccc23)C1c1cccc(Br)c1 (stereo unspecified)
IC50 [1]: 166 nM | Activity (518A2 [3]): Dose-dependent effect | IC50 (518A2 [3]): 229 nM

IC50 (HCT-116): 73.5 nM | IC50 (PANC-1): 54.9 nM | IC50 (A2780): 49.9 nM | IC50 (HT-29 [2]): 67.3 nM | IC50 (DLD-1): 69.4 nM
Structure (SMILES): N#CC1=C(N)Oc2c(cc(Cl)c3ccccc23)C1c1cccc(C#N)c1 (stereo unspecified)
IC50 [1]: 56.7 nM | Activity (HT-29 [4]): 51.6% | Activity (Chorioallantoic membrane [5]): inactive | Activity (HT-29 [6]): 9.1% | Activity (HT-29 [7]): 51.7% | Activity (HT-29 [8]): 19.8% | Activity (Chorioallantoic membrane [9]): Active | Activity (HT-29 [10]): 12.3% | Activity (HT-29 [11]): 16.1% | IC50 (EA.hy 926): 78.6 nM | Activity (518A2 [12]): inactive | Activity (518A2 [13]): Active | Activity (Chorioallantoic membrane [14]): inactive | Activity (HT-29 [15]): 27.8% | Activity (HT-29 [16]): 8.5% | Activity (Chorioallantoic membrane [17]): inactive | Activity (HT-29 [18]): 22.2% | Activity (HT-29 [19]): 40.9% | Activity (518A2 [3]): Dose-dependent effect | IC50 (518A2 [3]): 60.5 nM | IC50 [20]: 55.9 nM | Activity (HT-29 [21]): Dose-dependent effect | IC50 [22]: 58.1 nM | Activity (HT-29 [23]): 13% | Activity (Chorioallantoic membrane [24]): inactive | Activity (Chorioallantoic membrane [25]): Active | Activity (Chorioallantoic membrane [26]): Active | Activity (HT-29 [27]): 27%

IC50 (A2780): 160 nM | IC50 (HT-29 [2]): 188 nM
Structure (SMILES): COc1c(Br)cc(C2C(C#N)=C(N)Oc3c2cc(Cl)c2ccccc32)cc1Br (stereo unspecified)
IC50 [1]: 168 nM | Activity (518A2 [3]): Dose-dependent effect | IC50 (518A2 [3]): 144 nM

IC50 (HCT-116): 91 nM | IC50 (PANC-1): 92.7 nM | IC50 (A2780): 104 nM | IC50 (HT-29 [2]): 102 nM | IC50 (DLD-1): 98.4 nM
Structure (SMILES): N#CC1=C(N)Oc2c(cc(Cl)c3ccccc23)C1c1cc(F)cc(F)c1 (stereo unspecified)
IC50 [1]: 155 nM | Activity (HT-29 [4]): 90.3% | Activity (Chorioallantoic membrane [5]): inactive | Activity (HT-29 [6]): 2.3% | Activity (HT-29 [7]): 52% | Activity (HT-29 [8]): 3.3% | Activity (Chorioallantoic membrane [9]): Active | Activity (HT-29 [10]): 25% | Activity (HT-29 [11]): 19.6% | IC50 (EA.hy 926): 67.8 nM | Activity (518A2 [12]): inactive | Activity (518A2 [13]): Active | Activity (Chorioallantoic membrane [14]): inactive | Activity (HT-29 [15]): 4.5% | Activity (HT-29 [16]): 2.2% | Activity (Chorioallantoic membrane [17]): inactive | Activity (HT-29 [18]): 3% | Activity (HT-29 [19]): 90.3% | Activity (518A2 [3]): Dose-dependent effect | IC50 (518A2 [3]): 24.1 nM | IC50 [20]: 92 nM | Activity (HT-29 [21]): Dose-dependent effect | IC50 [22]: 79.8 nM | Activity (HT-29 [23]): 1.6% | Activity (Chorioallantoic membrane [24]): inactive | Activity (Chorioallantoic membrane [25]): Active | Activity (Chorioallantoic membrane [26]): Active | Activity (HT-29 [27]): 3.5%
